Results reported in ChEMBL document CHEMBL1649385, “Synthesis and in vitro anti-tumor activity of new oxadiazole thioglycosides” (Eur J Med Chem, 2011).
Values after ≈ are worked out from the molar mass of the structure shown.

Tests used:
[1] = Acute toxicity in po dosed albino Wistar rat assessed as mortality after 24 hrs; type: organism-based; details: in vivo
Method in brief: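 Male Wistar albino rats (110–115 g) were acclimated for 7 days with pellet diet and water ad libitum. Compound in DMSO was given as a single oral gavage of 500 mg/kg body weight at a fixed 0.5 mL/rat, with eight rats per group. Controls received 0.5 mL DMSO. Mortality was recorded after 24 h.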

[2] = test system: HepG2; assay: Cytotoxicity against human HepG2 cells after 48 hrs by SRB assay; type: functional, cell-based; details: HepG2, 48 h
Method in brief: (§1)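 SRB assay: cells seeded at 10⁴ cells/well and left 24 h to attach, then exposed to four concentrations of compound for 48 h at 37 °C, 5% CO₂. Cells fixed, washed and stained with sulforhodamine B; excess dye removed with acetic acid, bound dye taken up in Tris-EDTA and read on an ELISA reader. IC50 from surviving fraction versus concentration curves, relative to saline control.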

[3] = test system: MCF7; assay: Cytotoxicity against human MCF7 cells after 48 hrs by SRB assay; type: functional, cell-based; details: MCF7, 48 h; method in brief: as §1
[4] = Acute toxicity in albino Wistar rat assessed as mortality at 50 mg/kg, po after 24 hrs; type: organism-based; design: dose 50 mg/kg, route oral; details: in vivo, read-out: Activity

Row | SMILES | LD50 at 24 h [1] | IC50 [2] | IC50 [3] | mortality at 24 h [4]
1 | CC(=O)OC[C@H]1O[C@@H](Sc2nnc(-c3cn(-c4ccccc4)nc3CC(C)C)o2)[C@H](OC(C)=O)[C@@H](OC(C)=O)[C@@H]1OC(C)=O | > 500 mg/kg | 13.9 µg/mL (≈ 22 µM) | 7.1 µg/mL (≈ 11.3 µM) | 25%
2 | CSCSc1nnc(-c2cn(-c3ccccc3)nc2CC(C)C)o1 | > 500 mg/kg | 4.62 µg/mL (≈ 12.8 µM) | 2.67 µg/mL (≈ 7.41 µM) | 25%
3 | CC(C)Cc1nn(-c2ccccc2)cc1-c1nnc(S)o1 | > 500 mg/kg | 43.6 µg/mL (≈ 145 µM) | 17.9 µg/mL (≈ 59.6 µM) | –
4 | CC(=O)OC[C@@H]1O[C@H](Sc2nnc(C)c(=O)n2/N=C\c2cn(-c3ccccc3)nc2CC(C)C)[C@@H](OC(C)=O)[C@H](OC(C)=O)[C@H]1OC(C)=O | – | 9.1 µg/mL (≈ 13 µM) | 20.2 µg/mL (≈ 29 µM) | –
5 | O=c1[nH]cc(F)c(=O)[nH]1 [FLUOROURACIL] | – | 25 µg/mL (≈ 192 µM) | – | –
6 | CC/C(=C(\c1ccccc1)c1ccc(OCCN(C)C)cc1)c1ccccc1 [TAMOXIFEN] | – | – | 8.31 µg/mL (≈ 22.4 µM) | –
